Most compounds without a hit are left out; they make up all but 3.5% or so of the library.
RGS4 pot: potentiators or activators of RGS4; HEK293 M3R/inducible RGS4, carbachol calcium flux Fluo4; hits give low values; B-score at 10 µM; 310,000 compounds, 0.92% hits;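 active = B-score of the integrated calcium signal more than 4 SD below the library mean, with starting fluorescence not abnormally high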;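 also: negative B-score means reduced calcium response which marks RGS4 activation or potentiation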
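Detection: kinetic calcium fluorescence imaging with Fluo4-AM dye, 2 µM / Material: HEK293 cells with stable M3R and inducible RGS4 / Schedule: recording 10 s baseline at 1 Hz, 100 s post-agonist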
RGS4 block: inhibitors of human RGS4; P49798; HEK293 M3R/RGS4 inducible, Fluo-4 calcium flux; hits give high values; triggered by carbachol at its EC20; B-score at 10 µM; 310,000 compounds, 0.45% hits;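 active = B-score, a plate-corrected calcium signal, over three deviations above library mean, with baseline fluorescence within five deviations of library mean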;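 also: RGS4 expression induced by doxycycline in cells with stable M3 receptor; B-score is computed from the integrated fluorescence ratio over baseline after carbachol; higher B-score means a larger calcium signal and so more RGS4 inhibition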
Target sequence (P49798 whole entry, looked up): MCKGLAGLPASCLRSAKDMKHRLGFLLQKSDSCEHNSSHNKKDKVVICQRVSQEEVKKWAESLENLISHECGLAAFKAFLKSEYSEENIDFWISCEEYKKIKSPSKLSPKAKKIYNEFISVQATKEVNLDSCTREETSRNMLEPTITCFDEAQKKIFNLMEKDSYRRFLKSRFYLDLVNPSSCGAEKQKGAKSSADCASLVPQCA
MrgX1 allo act: human MrgX1 positive allosteric modulation, primary screen. Q96LB2. MrgX1-HEK293, Fluo-4 calcium flux, FDSS; hits give high values. B-score at 10 µM. 310,000 compounds, 0.63% hits;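 active = plate-corrected calcium response at least 3 library SD above typical, normal starting fluorescence, not activating the receptor alone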;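 also: compound read alongside a low EC10 to EC30 dose of BAM8-22 agonist; peak minus trough fluorescence over baseline measured at the second addition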
Target sequence (Q96LB2 whole entry, looked up): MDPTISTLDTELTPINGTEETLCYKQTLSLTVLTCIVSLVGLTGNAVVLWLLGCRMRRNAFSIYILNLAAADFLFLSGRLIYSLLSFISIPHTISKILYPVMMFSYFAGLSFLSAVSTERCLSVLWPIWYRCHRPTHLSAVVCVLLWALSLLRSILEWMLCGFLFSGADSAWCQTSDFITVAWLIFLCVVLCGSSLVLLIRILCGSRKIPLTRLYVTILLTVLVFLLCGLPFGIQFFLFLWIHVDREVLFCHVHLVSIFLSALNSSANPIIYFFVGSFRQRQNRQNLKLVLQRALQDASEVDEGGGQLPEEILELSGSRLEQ
MrgX1 agonist: human MrgX1 receptor agonism, primary screen | B-score at 10 µM | 310,000 compounds, 0.44% hits | AID 588627 | MrgX1-HEK293 cells, Fluo-4 calcium fluorescence, agonist mode; hits give high values;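 active = calcium response B-score plate-corrected fluorescence ratio at least 3 library SD, with starting fluorescence B-score inside 5 SD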
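Material: MrgX1-expressing HEK293 cells / Dosing: compound as first of three additions / Incubation: overnight seeding, then 1 h dark dye loading / Signal: Fluo-4 NW calcium fluorescence / Evaluation: B-scored fluorescence response ratio / Benchmarks: positive and negative control wells on each plate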
MrgX1 antag: blocks BAM8-22 activation of human MrgX1 receptor; Q96LB2; MRGX1-HEK293 calcium flux, Fluo-4, BAM8-22 antagonism; hits give low values; B-score at 10 µM; 310,000 compounds, 1.3% hits; AID 588676;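 active = calcium-response B-score plate-corrected more than 3 library SD below zero, starting fluorescence within 5 deviations, no agonist response on first addition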;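 also: peak minus trough fluorescence over baseline after final BAM8-22 challenge near maximal dose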
Active calls of the source: *.

For COc1ccc(CCNc2oc(COc3ccc(Br)cc3)nc2C#N)cc1OC the results were RGS4 pot -7.5*, RGS4 block inactive, MrgX1 allo act inactive, MrgX1 agonist inactive and MrgX1 antag inactive.
For Cc1c(Cl)ccc2c(C(N)=O)cc(-c3ccccn3)nc12 the results were RGS4 pot inactive, RGS4 block inactive, MrgX1 allo act inactive, MrgX1 agonist inactive and MrgX1 antag inactive.
`c1ccc(CC2CCN(c3ncnc4sccc34)CC2)cc1` gave RGS4 pot inactive and RGS4 block inactive.
For COc1cc(/C=C2\C(=N)N3N=C(C(C)C)SC3=NC2=O)ccc1OCCOc1ccc(NC(C)=O)cc1 the results were RGS4 pot inactive, RGS4 block inactive, MrgX1 allo act 14*, MrgX1 agonist inactive and MrgX1 antag inactive.
`COC1=C(Nc2ccc(OC)cc2)C(=O)c2ccccc2C1=O` gave RGS4 pot inactive, RGS4 block inactive, MrgX1 allo act 7.8*, MrgX1 agonist inactive and MrgX1 antag inactive.
Screening Cc1cccc(OCC(O)Cn2c(N3CCCCC3)nc3c2c(=O)n(C)c(=O)n3C)c1 (stereo not given) returned RGS4 pot inactive, RGS4 block inactive, MrgX1 allo act 7.2*, MrgX1 agonist inactive and MrgX1 antag inactive.
O=C(Cn1cnc([N+](=O)[O-])c1)c1ccc(F)cc1 was read as RGS4 pot inactive, RGS4 block inactive, MrgX1 allo act 11*, MrgX1 agonist inactive and MrgX1 antag inactive.
Screening COc1ccc(C2C(C#N)=C(N)SC(N)=C2C#N)cc1OC returned RGS4 pot inactive, RGS4 block inactive, MrgX1 allo act inactive, MrgX1 agonist inactive and MrgX1 antag -4.6*.
`COc1cc(CNc2ccc(C(=O)O)cc2)cc(Br)c1OCC(=O)NC(C)(C)C` gave RGS4 pot inactive, RGS4 block inactive, MrgX1 allo act inactive, MrgX1 agonist inactive and MrgX1 antag -5.3*.
Cc1cnc([N+](=O)[O-])n1CCOC(=O)NC(=O)c1cccc(F)c1 was read as RGS4 pot inactive, RGS4 block inactive, MrgX1 allo act inactive, MrgX1 agonist inactive and MrgX1 antag inactive.
For CC1=C(C#N)c2nc(N)c(C#N)c(C)c2/C1=C\c1ccc(OCC(=O)O)c(Cl)c1 the results were RGS4 pot inactive, RGS4 block inactive, MrgX1 allo act inactive, MrgX1 agonist inactive and MrgX1 antag -5.4*.
For N#Cc1nc(COc2ccccc2)oc1N1CCCC1 the results were RGS4 pot inactive, RGS4 block inactive, MrgX1 allo act inactive, MrgX1 agonist inactive and MrgX1 antag inactive.
CC(C)CNC(=S)NNC(=O)c1csc2c1CCC(C)C2 (stereo not given) was read as RGS4 pot inactive, RGS4 block inactive, MrgX1 allo act inactive, MrgX1 agonist inactive and MrgX1 antag inactive.
Cc1ccc(C(=O)C(c2ccccc2)N2Cc3ccccc3C2=N)cc1 (stereo not given) was read as RGS4 pot -8.1*, RGS4 block inactive, MrgX1 allo act inactive, MrgX1 agonist inactive and MrgX1 antag inactive.
CC[C@H](C)Cc1cn([C@@H](CCCCNC(=O)OC(C)(C)C)C(=O)NCCCCCCCCCCC(=O)N2CCN(C(=O)OC(C)(C)C)CC2)nn1 was read as MrgX1 allo act inactive, MrgX1 agonist inactive and MrgX1 antag -7.1*.
CCN(CC)S(=O)(=O)c1ccc2c(c1)c(=O)c(C(=O)N1CCN(c3ccccn3)CC1)cn2C was read as RGS4 pot inactive, RGS4 block inactive, MrgX1 allo act inactive, MrgX1 agonist inactive and MrgX1 antag inactive.
Screening Cc1ccc(Cn2nc(C)c(NC(=O)CSc3n[nH]c(C)c3[N+](=O)[O-])c2C)cc1 returned RGS4 pot inactive, RGS4 block inactive, MrgX1 allo act inactive, MrgX1 agonist inactive and MrgX1 antag -6*.
For Cc1[nH]c2ccccc2c1C(=O)C(=O)NCc1ccco1 the results were RGS4 pot inactive, RGS4 block inactive, MrgX1 allo act inactive, MrgX1 agonist inactive and MrgX1 antag inactive.
For COC(=O)C/C(N)=C(\C#N)C(=O)OC the results were RGS4 pot inactive, RGS4 block inactive, MrgX1 allo act inactive, MrgX1 agonist inactive and MrgX1 antag inactive.
O=C(NC1CCSc2ccccc21)c1ccc(Cl)c(S(=O)(=O)N2CCOCC2)c1 (stereo not given) was read as RGS4 pot inactive, RGS4 block inactive, MrgX1 allo act inactive, MrgX1 agonist inactive and MrgX1 antag inactive.
CC(C)NCC(O)c1ccc(O)c(O)c1 (stereo not given) was read as RGS4 pot inactive, RGS4 block inactive, MrgX1 allo act inactive, MrgX1 agonist 33* and MrgX1 antag inactive.
For Cc1c(-c2ccc(F)cc2)nc(N)c(C#N)c1-c1ccco1 the results were RGS4 pot inactive, RGS4 block inactive, MrgX1 allo act inactive, MrgX1 agonist inactive and MrgX1 antag inactive.
CCCOc1cccc(-c2cc(-c3n[nH]c(=S)n3CC)c3ccccc3n2)c1 was read as RGS4 pot -8.5*, RGS4 block inactive, MrgX1 allo act inactive, MrgX1 agonist inactive and MrgX1 antag inactive.
For Cc1cccc(NC(=O)CSCC(=O)NCc2ccco2)c1 the results were RGS4 pot inactive, RGS4 block inactive, MrgX1 allo act inactive, MrgX1 agonist inactive and MrgX1 antag inactive.
Screening O=C(C1CCC1)N1CCc2cc(S(=O)(=O)NC3CCCC3)ccc21 returned RGS4 pot inactive, RGS4 block inactive, MrgX1 allo act inactive, MrgX1 agonist inactive and MrgX1 antag inactive.
Cc1ccc(S(=O)(=O)N2[C@@H](c3cccc(Cl)c3)C(C(=O)O)=CC[C@H]2c2ccc3c(c2)OCO3)cc1 was read as MrgX1 allo act 7*, MrgX1 agonist inactive and MrgX1 antag inactive.
Screening COc1ccc(S(=O)(=O)NCC(c2ccco2)N2CCc3ccccc32)cc1 (stereo not given) returned RGS4 pot inactive, RGS4 block inactive, MrgX1 allo act inactive, MrgX1 agonist inactive and MrgX1 antag inactive.
O=C(C1=C(O)C(=O)N(CCN2CCOCC2)C1c1ccc([N+](=O)[O-])cc1)c1cccs1 (stereo not given) was read as RGS4 pot inactive, RGS4 block inactive, MrgX1 allo act inactive, MrgX1 agonist inactive and MrgX1 antag inactive.
CC(C)C(=O)NC(=S)Nc1ccc(S(=O)(=O)N(C)Cc2ccccc2)cc1 was read as RGS4 pot -7*, RGS4 block inactive, MrgX1 allo act inactive, MrgX1 agonist inactive and MrgX1 antag inactive.
For CC(=O)NC1C(Oc2cccc(C)c2)OC2COC(c3ccco3)OC2C1O (stereo not given) the results were RGS4 pot -7.3*, RGS4 block inactive, MrgX1 allo act inactive, MrgX1 agonist inactive and MrgX1 antag inactive.
